# Measurements reported in ChEMBL document CHEMBL4699450, “Nonclassical Phenyl Bioisosteres as Effective Replacements in a Series of Novel Open-Source Antimalarials” (J Med Chem, 2020).
# pIC50: −log10 of the molar value. The source made the active and inactive calls. The rule behind the calls is not given here.
# Experiments:
# Plasmodium falciparum = test: Antiplasmodial activity against Plasmodium falciparum 3D7 by SYBR green-I fluorescence dye based fluorescence assay; type: functional, organism-based
# In short: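 P. falciparum 3D7 grown in human red cells (1.25% or 5% suspension) in RPMI 1640 with 0.5% Albumax II, 12 mM bicarbonate, 0.2 mM hypoxanthine, pH 7.3, gentamicin, 37 °C, 1% O2/3% CO2. Ten-point dose-response, 1-in-3 dilutions; SYBR Green I DNA fluorescence (ex 485/em 528 nm); mefloquine control; percent inhibition vs high/no-inhibition controls; four-parameter fit; IC50 from ≥3 independent experiments.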
# [1] = Distribution coefficient, logD of compound at pH 7.4 by HPLC analysis; type: physicochemical; conditions: octanol/water
# In short: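 LogD at pH 7.4 estimated by gradient HPLC, correlating retention (mean of 2 injections) against standards of known partition coefficient.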
# [2] = Half life in mouse liver microsomes at 1 uM in presence of NADPH-regenerating system; type: ADME, Microsome
# [3] = Kinetic solubility in pH 6.5 phosphate buffer after 30 mins by nephelometry; type: physicochemical; conditions: read-out: Kinetic_solubility
# In short: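 DMSO stock spiked into pH 6.5 phosphate buffer at 7 concentrations, final DMSO 1%; after 30 min precipitation read by nephelometry to give a solubility range.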
# [4] = target: Voltage-gated inwardly rectifying potassium channel KCNH2 (Homo sapiens, UniProt Q12809); test: Inhibition of human ERG
# [5] = Half life in human liver microsomes at 1 uM in presence of NADPH-regenerating system; type: ADME, Microsome
# Voltage-gated inwardly rectifying potassium channel KCNH2, sequence (Q12809 whole entry): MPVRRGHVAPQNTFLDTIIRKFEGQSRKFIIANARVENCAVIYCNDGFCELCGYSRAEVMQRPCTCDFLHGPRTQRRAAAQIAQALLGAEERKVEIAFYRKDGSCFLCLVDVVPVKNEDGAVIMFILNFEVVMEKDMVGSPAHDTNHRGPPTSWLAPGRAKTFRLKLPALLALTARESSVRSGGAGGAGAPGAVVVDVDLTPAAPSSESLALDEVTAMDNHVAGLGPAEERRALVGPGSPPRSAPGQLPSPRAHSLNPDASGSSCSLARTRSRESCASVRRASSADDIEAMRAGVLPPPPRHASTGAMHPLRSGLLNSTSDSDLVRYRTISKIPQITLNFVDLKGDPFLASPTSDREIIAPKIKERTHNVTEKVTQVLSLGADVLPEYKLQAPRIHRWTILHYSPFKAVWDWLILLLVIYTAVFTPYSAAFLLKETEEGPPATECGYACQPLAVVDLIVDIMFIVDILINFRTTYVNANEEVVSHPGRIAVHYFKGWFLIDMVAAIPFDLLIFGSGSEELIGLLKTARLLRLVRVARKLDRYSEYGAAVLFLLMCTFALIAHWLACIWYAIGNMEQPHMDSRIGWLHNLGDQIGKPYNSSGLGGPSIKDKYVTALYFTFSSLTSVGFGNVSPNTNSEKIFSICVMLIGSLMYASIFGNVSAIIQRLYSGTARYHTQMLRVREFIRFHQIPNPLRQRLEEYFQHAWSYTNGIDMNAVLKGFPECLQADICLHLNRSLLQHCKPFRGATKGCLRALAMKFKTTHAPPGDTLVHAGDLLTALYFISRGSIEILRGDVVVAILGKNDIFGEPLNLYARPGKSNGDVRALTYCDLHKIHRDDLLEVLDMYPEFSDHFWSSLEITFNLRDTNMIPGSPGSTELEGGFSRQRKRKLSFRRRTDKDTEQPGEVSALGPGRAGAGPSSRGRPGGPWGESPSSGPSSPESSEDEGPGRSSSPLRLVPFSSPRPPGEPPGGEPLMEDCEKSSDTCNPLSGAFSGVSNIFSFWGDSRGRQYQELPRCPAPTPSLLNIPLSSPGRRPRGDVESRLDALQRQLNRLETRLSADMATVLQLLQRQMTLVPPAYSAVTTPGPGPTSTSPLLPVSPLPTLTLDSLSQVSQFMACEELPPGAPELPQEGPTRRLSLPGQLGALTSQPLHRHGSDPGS
SMILES,Activity (Plasmodium falciparum),other results
FC(F)Oc1ccc(-c2nnc3cncc(OC[C@H]4C[C@@H]5C[C@@H]4[C@H]4O[C@@H]54)n23)cc1,inactive,–
FC(F)Oc1ccc(-c2nnc3cncc(OCCC45C6C7C8C6C4C8C75)n23)cc1 (stereo unspecified),Active,logD [1]: 4.3; half-life at 1 µM [2]: 3 min; solubility kinetic at 0.5 h [3]: < 1.6 µg/mL; pIC50 [4]: 5.37; half-life at 1 µM [5]: 9 min
CC(C)(C)OC(=O)N1CCC(c2nnc3cncc(OCCc4ccccc4)n23)C1 (stereo unspecified),inactive,–
FC(F)Oc1ccc(-c2nnc3cncc(OCCN4CC5(COC5)C4)n23)cc1,inactive,–
CC(C)(C)OC(=O)N1CCN(CCOc2cncc3nnc(-c4ccc(OC(F)F)cc4)n23)CC1,inactive,–
c1ccc(CCOc2cncc3nnc(C4CCNC4)n23)cc1 (stereo unspecified),inactive,–
c1ccc(CCOc2cncc3nnc(C4CCNCC4)n23)cc1,inactive,–
FC(F)Oc1ccc(-c2nnc3cncc(OCC45CC(C(F)F)(C4)C5)n23)cc1,Active,logD [1]: 3.6; half-life at 1 µM [2]: 66 min; solubility kinetic at 0.5 h [3]: 6.3 µg/mL; half-life at 1 µM [5]: 190 min
FC(F)Oc1ccc(-c2nnc3cncc(OC[C@H]4C[C@@H]5C[C@@H]4[C@@H]4O[C@H]54)n23)cc1,inactive,–
CC(C)(C)OC(=O)N1CCC(c2nnc3cncc(OCCc4ccccc4)n23)CC1,inactive,–
FC(F)Oc1ccc(-c2nnc3cncc(OCCC4COC4)n23)cc1,inactive,–
c1ccc(CCOc2cncc3nnc(C4CCOC4)n23)cc1 (stereo unspecified),inactive,–
FC(F)Oc1ccc(-c2nnc3cncc(Oc4ccccc4)n23)cc1,inactive,–
FC(F)Oc1ccc(-c2nnc3cncc(OCCc4ccccc4)n23)cc1,–,logD [1]: 3.7; half-life at 1 µM [2]: 7 min; solubility kinetic at 0.5 h [3]: 6.3 µg/mL; pIC50 [4]: 5.13; half-life at 1 µM [5]: 26 min
c1ccc(CCOc2cncc3nnc(C4CCOCC4)n23)cc1,inactive,–
FC(F)Oc1ccc(-c2nnc3cncc(OCCN4CCCC4)n23)cc1,inactive,–
FC(F)Oc1ccc(-c2nnc3cncc(OCCN4CCCCC4)n23)cc1,inactive,–
FC(F)Oc1ccc(-c2nnc3cncc(OCCN4CCNCC4)n23)cc1,inactive,–
